The whole screen tested about 2,500 compounds, of which about 460 (18%) were called active. The list is a sample of the results. A number with no mark means an inactive call.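 Rule for the calls: active = mean activation above a cutoff of low control average plus 3 SD from the earlier screen (cut at about 12% in these data); inactive = the rest.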
Experiment: compound fluorescence interference without thin filaments, confirmation, artefact control for cardiac RTF calcium sensitizer project, biochemical (AID 504382)
Conditions: IANBD fluorescence interference counterscreen, buffer, EC20 Ca2+; at 7.2 µM; hits give high values; scaled: EC20 calcium 0, EC100 calcium 100
Outline: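 Doses – one dose of 7.2 µM, 0.7% DMSO · Buffer or medium – MOPS/KCl/MgCl2/EGTA/NTA/DTT buffer, pH 7.2 · Probe or stimulus – Ca2+ fixed at EC20, 0.472 mM · Measured by – fluorescence intensity, excitation 480 nm, emission 540 nm · Read-out – fluorescence interference versus control range · Timing – 15 min compound exposure at 25 °C · Replication – triplicate wells per compound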

In order of falling fluorescence artifact activation:
1. OCCN(CCO)c1nc(N2CCCCC2)c2nc(N(CCO)CCO)nc(N3CCCCC3)c2n1  11.3%
2. COc1c(O)cccc1-c1nnn(CCC(=O)OCC(=O)c2ccccc2)n1  10.9%
3. O=C(COc1ccccc1F)NC1CC1  10.7%
4. Cc1cccc(C)c1OCC(C)N (centres undefined)  4.83%
5. COCCn1c(=NC(=O)/C=C/c2ccccc2)sc2cc(NC(C)=O)ccc21  3.82%
6. O=C(c1ccccc1)N1CCCCC1  2.65%
7. C=CCOc1ccccc1CNc1cccc(F)c1  1.22%
8. COc1ccc(CC/C(C)=N\NC(N)=O)cc1  1.07%
9. CC1CCCCN1C(=O)Cn1nnc(-c2cccnc2)n1 (centres undefined)  1.03%
10. C=CCn1cccc(C(=O)Nc2ccc(OC)c(Cl)c2)c1=O  0.54%
11. CCOC(=O)c1c(C(C)(C)C)oc2ccc(OCC#N)cc12  0.48%
12. CC(=O)c1nnn(-c2nc(N3CCCC3)nc(N(c3ccccc3)c3ccccc3)n2)c1C  0.23%
13. Nc1nc(SCC(=O)Nc2ccc(Cl)cc2)[nH]c(=O)c1-c1ccccc1  0.2%
14. COc1cc2c(cc1OC)-c1cc3ccc4c(c3c[n+]1CC2)OCO4  0.19%
15. COc1ccc(NC(=O)CSc2nncc3ccccc23)cc1  0.15%
16. O=C1c2ccccc2-c2c1cccc2C(=O)N1CCCCCC1  0.15%
17. COc1ccc(C)cc1NC(=O)CC1COc2ccccc2O1 (centres undefined)  0.06%
18. Cc1cccc(-n2c(C)cc(C=C3C(=O)c4ccccc4C3=O)c2C)c1  -0.01%
19. COC(=O)CCC(=O)OC1(C)C(=O)C=C2C=C(C3CC3)N(c3cccc(C#N)c3)C=C2C1=O (centres undefined)  -0.02%
20. COC(=O)c1ccc(Oc2c(F)c(F)nc(N3CCOCC3)c2F)cc1  -0.07%
21. O=C(c1ccccc1C(=O)N1CCN(c2ccccc2)CC1)N1CCN(c2ccccc2)CC1  -0.08%
22. O=C(c1ccc([N+](=O)[O-])cc1[N+](=O)[O-])n1cnc2ccccc21  -0.09%
23. COc1ccc(C)cc1Nc1n[n+](-c2ccccc2)c(-c2cc([N+](=O)[O-])cc(OC)c2O)s1  -0.11%

For `COc1ccccc1CNc1cc(C)ccc1C`, the fluorescence artifact activation was 415% (active).
For `CCC1SC(=Nc2cccc(C)c2)NC1=O` (centres undefined), the fluorescence artifact activation was 50% (active).
For `O=C(CSc1nncc2ccccc12)Nc1ccc(F)cc1`, the fluorescence artifact activation was 51.6% (active).
In the case of `Cc1[nH]c(C)c(S(=O)(=O)N2c3ccccc3CC2C)c1C(=O)N1CCCCC1` (centres undefined), the fluorescence artifact activation is reported as 43.6% (active).
In the case of `COc1ccc(N2CCN(C(=O)Cn3nnc(-c4ccccc4N)n3)CC2)cc1`, the fluorescence artifact activation is reported as 20.6% (active).
In the case of `C=CCn1c(C)c(C(C)=O)c(N2CCN(c3ccccc3)CC2)nc1=S`, the fluorescence artifact activation is reported as 28.9% (active).

— PubChem BioAssay AID504382 (The Scripps Research Institute Molecular Screening Center, 2011)
